{"source": "paper PMC9523306", "about": "(The Journal of Veterinary Medical Science, 2022)", "test_in_all_cases": "Reverse transcription-PCR, right cerebral cortex", "assay_type_in_all_cases": "in vivo, rat", "details_in_all_cases": "retinoic acid + MCAO animals; 5 mg/kg intraperitoneally for four days before MCAO; ratio of PCR product intensity to β-actin intensity; mean ± S.E.M., n=5", "key": {"[1]": {"tested_on": "Adenosylhomocysteinase mRNA", "how_it_was_run": "(§1)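 Male Sprague-Dawley rats (200–220 g). Test compound was given in PEG/0.9% NaCl/ethanol (70/20/10 by volume), and vehicle was solvent alone. The right MCA origin was occluded by intraluminal 4–0 nylon suture for 24 hr; shams had surgery without the suture. Total RNA from the right cortex (Trizol) was used, with 500 ng reverse-transcribed. PCR ran 28–30 cycles (94°C 30 sec, 54–56°C 30 sec, 72°C 1 min), then 1% agarose, UV, densitometry. Two-way ANOVA, Scheffe post-hoc.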"}, "[2]": {"tested_on": "Isocitrate dehydrogenase [NAD^+] subunit α mRNA", "how_it_was_run": "as §1"}, "[3]": {"tested_on": "glycerol-3-phosphate dehydrogenase mRNA", "how_it_was_run": "as §1"}, "[4]": {"tested_on": "Rab GDP dissociation inhibitor β mRNA", "how_it_was_run": "as §1"}, "Apolipoprotein A1 mRNA": {"tested_on": "Apolipoprotein A1 mRNA", "how_it_was_run": "as §1"}, "[5]": {"tested_on": "heat shock protein 60 mRNA", "how_it_was_run": "as §1"}}, "data": [{"smiles": "CC1=C(/C=C/C(C)=C/C=C/C(C)=C/C(=O)O)C(C)(C)CCC1", "note": "[retinoic acid, Retinoic acid]", "values": [{"measurement": "Adenosylhomocysteinase mRNA levels", "setting": "[1]", "result": "1.28 ± 0.06"}, {"measurement": "Isocitrate dehydrogenase [NAD^+] subunit α mRNA levels", "setting": "[2]", "result": "1.36 ± 0.05"}, {"measurement": "Expression levels of glycerol-3-phosphate dehydrogenase mRNA", "setting": "[3]", "result": "0.91 ± 0.02"}, {"measurement": "Rab GDP dissociation inhibitor β mRNA levels", "setting": "[4]", "result": "1.02 ± 0.02"}, {"measurement": "Apolipoprotein A1 mRNA levels", "setting": "Apolipoprotein A1 mRNA", "result": "1.13 ± 0.02"}, {"measurement": "Expression levels of heat shock protein 60 mRNA", "setting": "[5]", "result": "0.95 ± 0.05"}]}]}
